Experiments:
SW-620 = assay: Inhibitory concentration against SW 620 human colon carcinoma cell line; assay type: functional, cell-based
How it was run: (§1)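 Monolayer cultures in RPMI-1640 with 10% FBS; sensitive lines from ATCC, drug-resistant sublines from Istituto Tumori of Milan. Cells seeded at about 10% confluency and allowed 24 h to attach and recover. Exposed to varying drug concentrations for 24 h at 37 °C under 5% CO2, washed, then grown 48 h drug-free. Vehicle-matched controls. SRB read-out as %T/C. IC50 taken from dose/effect curve. Triplicate wells, mean of ≥3 independent experiments.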

MCF7 [1] = assay: Inhibitory concentration against MCF-7 human breast carcinoma cell line; assay type: functional, cell-based; how it was run: as §1
KB = assay: Inhibitory concentration against KB epidermal carcinoma cell line; assay type: functional, cell-based; conditions: Homo sapiens; how it was run: as §1
HEp-2 = assay: Inhibitory concentration against Hep-2 epidermal carcinoma cell line; assay type: functional, cell-based; conditions: Homo sapiens; how it was run: as §1
A2780cisR = assay: Inhibitory concentration against A2780 ovarian carcinoma resistant to cisplatin; assay type: functional, cell-based; conditions: Homo sapiens; how it was run: as §1
NCI-H460 = assay: Inhibitory concentration against NCI-H460 lung carcinoma cell line; assay type: functional, cell-based; conditions: Homo sapiens; how it was run: as §1
MCF7 [2] = assay: Inhibitory concentration against MCF-7 human breast carcinoma resistant to doxorubicin; assay type: functional, cell-based; how it was run: as §1
A549 = assay: Inhibitory concentration against A549 lung carcinoma cell line; assay type: functional, cell-based; conditions: Homo sapiens; how it was run: as §1
A2780 [3] = assay: Inhibitory concentration against A2780 ovarian carcinoma resistant to doxorubicin; assay type: functional, cell-based; conditions: Homo sapiens; how it was run: as §1
LoVo = assay: Inhibitory concentration against LoVo colon carcinoma cell line; assay type: functional, cell-based; conditions: Homo sapiens; how it was run: as §1
A2780 [4] = assay: Inhibitory concentration against A2780 ovarian carcinoma cell line; assay type: functional, cell-based; conditions: Homo sapiens; how it was run: as §1
[5] = Inhibitory concentration against MeVo melanoma cell line; assay type: functional, Homo sapiens; how it was run: as §1

IC50 (SW-620; Homo sapiens, SW-620) [µM] | IC50 (MCF7 [1]; Homo sapiens, MCF7) [µM] | Compound | other results
 |  | CN(C)CCCN1C(=O)NC2(CSC3=C2C(=O)c2ccccc2C3=O)C1=O (stereo in doubt; (-)-15) | IC50 (SW-620; sw-620): 0.065 µM; IC50 (MCF7 [1]; mcf7): 0.027 µM
0.058 | 0.019 | CN(C)CCCN1C(=O)NC2(CSC3=C2C(=O)c2ccccc2C3=O)C1=O (stereo in doubt; 15) | IC50 (KB): 0.1 µM; IC50 (HEp-2): 0.17 µM; IC50 (A2780cisR): 0.11 µM; IC50 (NCI-H460): 0.26 µM; IC50 (MCF7 [2]): 0.173 µM; IC50 (A549): 0.11 µM; IC50 (A2780 [3]): 0.13 µM; IC50 (LoVo): 0.23 µM; IC50 (A2780 [4]): 0.068 µM; IC50 [5]: 0.25 µM
0.068 | 0.035 | NCCCCN1C(=O)NC2(CSC3=C2C(=O)c2ccccc2C3=O)C1=O (configuration not stated) | 
0.057 | 0.032 | CN(C)CCN1C(=O)NC2(CSC3=C2C(=O)c2ccccc2C3=O)C1=O (configuration not stated) | 
0.379 | 0.104 | CCCN1C(=O)NC2(CSC3=C2C(=O)c2ccccc2C3=O)C1=O (configuration not stated) | 
0.203 | 0.116 | CCN1C(=O)NC2(CSC3=C2C(=O)c2ccccc2C3=O)C1=O (configuration not stated) | 
0.198 | 0.069 | O=C1C2=C(C(=O)c3ccccc31)C1(CS2)NC(=O)N(CCO)C1=O (configuration not stated) | 
0.9 | 0.331 | CC(C)(C)N1C(=O)NC2(CSC3=C2C(=O)c2ccccc2C3=O)C1=O (configuration not stated) | 
0.178 |  | COc1cccc2c1C(=O)c1c(O)c3c(c(O)c1C2=O)C[C@@](O)(C(=O)CO)C[C@@H]3O[C@H]1C[C@H](N)[C@H](O)[C@H](C)O1 [DOXORUBICIN] | IC50 (KB): 0.021 µM; IC50 (HEp-2): 0.059 µM; IC50 (A2780cisR): 0.006 µM; IC50 (NCI-H460): 0.01 µM; IC50 (A549): 0.064 µM; IC50 (A2780 [3]): 0.29 µM; IC50 (LoVo): 0.033 µM; IC50 (A2780 [4]): 0.007 µM; IC50 [5]: 0.82 µM
 |  | NCCN1C(=O)NC2(CSC3=C2C(=O)c2ccccc2C3=O)C1=O (stereo in doubt; (-)-11) | IC50 (SW-620; sw-620): 0.047 µM; IC50 (MCF7 [1]; mcf7): 0.031 µM
0.562 | 0.178 | CCC(C)N1C(=O)NC2(CSC3=C2C(=O)c2ccccc2C3=O)C1=O (configuration not stated) | 
 |  | CN(C)CCCN1C(=O)NC2(CSC3=C2C(=O)c2ccccc2C3=O)C1=O (single isomer, unassigned; (+)) | IC50 (SW-620; sw-620): 0.06 µM
 |  | NCCN1C(=O)NC2(CSC3=C2C(=O)c2ccccc2C3=O)C1=O (single isomer, unassigned; (+)) | IC50 (SW-620; sw-620): 0.034 µM; IC50 (MCF7 [1]; mcf7): 0.02 µM
0.052 | 0.025 | NCCCN1C(=O)NC2(CSC3=C2C(=O)c2ccccc2C3=O)C1=O (configuration not stated) | 
0.74 | 0.178 | CCCCN1C(=O)NC2(CSC3=C2C(=O)c2ccccc2C3=O)C1=O (configuration not stated) | 
0.05 | 0.021 | CCN(CC)CCN1C(=O)NC2(CSC3=C2C(=O)c2ccccc2C3=O)C1=O (configuration not stated) | 
0.035 | 0.022 | NCCN1C(=O)NC2(CSC3=C2C(=O)c2ccccc2C3=O)C1=O (stereo in doubt; 11) | 
0.054 | 0.026 | CCN(CC)CCCN1C(=O)NC2(CSC3=C2C(=O)c2ccccc2C3=O)C1=O (configuration not stated) | 
0.108 | 0.023 | CN1C(=O)NC2(CSC3=C2C(=O)c2ccccc2C3=O)C1=O (configuration not stated) | 
0.119 | 0.04 | O=C1C2=C(C(=O)c3ccccc31)C1(CS2)NC(=O)N(CCCO)C1=O (configuration not stated) | 

Source: ChEMBL document CHEMBL1142665, “Synthesis and cytotoxic evaluation of novel spirohydantoin derivatives of the dihydrothieno[2,3-b]naphtho-4,9-dione system” (J Med Chem, 2005)
